Data published in ChEMBL document CHEMBL4613269, “2-((4-Arylpiperazin-1-yl)methyl)benzonitrile Derivatives as Orally Available Inhibitors of Hepatitis C Virus with a Novel Mechanism of Action” (J Med Chem, 2020).
Active and inactive are the calls of the source. The calls are words filed in the database; no cut-off is given here.

Tests used:
[1] = Toxicity in Kunming mouse assessed as induction of mortality at 250 to 1000 mg/kg dosed via single oral gavage and measured on day 7 post treatment; format: organism-based; details: in vivo
Outline: (§1)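 Kunming mice, 4 groups of n = 6 (3 male, 3 female). Fasted from 12 h before to 1 h after dosing. Single oral gavage of 250, 500 or 1000 mg/kg suspended in 0.5% CMC-Na, or vehicle alone. Followed for 7 days: survival, body weight before and at day 7. Day-7 blood taken for AST, ALT, urea nitrogen and creatinine.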

Hepatitis C virus [2] = assay: Antiviral activity against HCV GS4.3 infected in human Huh7.5 cells assessed as reduction in viral replication at 1 uM simultaneously treated with viral infection for 15 mins to 2 hrs and measured after 72 hrs by In-Cell Western assay; format: functional, organism-based; details: Hepacivirus hominis
Outline: (§2)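 Huh7.5 cells infected with HCV while incubated with compound, either for 4 h across a concentration series or at 1.0 µM for varied times down to 15 min. Supernatant then replaced with fresh medium. Intracellular Core protein measured by In-Cell Western at 72 h.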

Hepatitis C virus [3] = assay: Antiviral activity against HCV J6/JFH/JC1 infected in human Huh7.5 cells incubated for 72 hrs by In-Cell Western assay; format: functional, organism-based, Hepacivirus hominis; details: J6/JFH/JC1, Huh7.5, 72 h
Outline: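 Huh7.5 cells infected with HCVcc (MOI 0.1) and treated with compound at the same time for 72 h. Cells fixed with PFA, permeabilized, then stained for HCV Core and GAPDH with IR-dye secondaries. Core signal normalized to GAPDH. Eight-step 1:5 dilutions in triplicate; EC50 by Reed & Muench; mean of three experiments.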

Hepatitis C virus [4] = assay: Antiviral activity against HCV with wild type glycoprotein E1 infected in human Huh7.5 cells assessed as reduction in viral RNA levels incubated for 72 hrs by qRT-PCR analysis; format: functional, organism-based, Hepacivirus hominis; details: Huh7.5, 72 h
Outline: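 Huh7.5 cells seeded 24 h, then infected with wild-type (or mutant) HCV with compound added at the same time. Incubated 72 h. Intracellular HCV RNA measured by qRT-PCR, 2^-ΔCt method, normalized to GAPDH. Eight-step 1:5 serial dilutions in triplicate; EC50 by Reed & Muench; three independent experiments.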

[5] = AUC (0 to 72 hrs) in beagle dog at 5 mg/kg, iv measured after 0.08 to 72 hrs post dose by LC-MS/MS analysis; format: ADME, organism-based, Canis lupus familiaris; set-up: time < 72 hr, dose 5 mg/kg, route intravenous; details: in vivo
Outline: (§3)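 Single dose to fasted (12 h) animals: oral gavage 15 mg/kg as suspension in 0.5% CMC-Na, or iv 5 mg/kg dissolved in citric acid buffer pH 5.0 with 2.5% DMSO. Jugular vein blood on heparin at 0.08 (iv only) to 72 h. Plasma assayed by LC-MS/MS; parameters from noncompartmental analysis.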

[6] = Toxicity in Kunming mouse assessed as effect on AST level at 250 to 1000 mg/kg dosed via single oral gavage and measured on day 7 post treatment; format: organism-based; details: in vivo; outline: as §1
[7] = Drug level in beagle dog at 15 mg/kg, po measured after 72 hrs post dose by LC-MS/MS analysis; format: ADME, organism-based, Canis lupus familiaris; details: in vivo, read-out: Drug uptake; outline: as §3
[8] = Cytotoxicity in human Huh7.5 cells assessed as reduction in cell viability incubated for 96 hrs by MTT assay; format: cell-based
Outline: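 Huh7.5 cells seeded 24 h before compound addition. Viability read by MTT at 96 h. Eight-step 1:5 serial dilutions in triplicate; CC50 by Reed & Muench; three independent experiments.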

[9] = Drug level in Sprague-Dawley rat at 5 mg/kg, iv measured after 72 hrs post dose by LC-MS/MS analysis; format: ADME, organism-based; details: in vivo, read-out: Drug uptake; outline: as §3
[10] = Cytotoxicity in African green monkey Vero E6 cells assessed as reduction in cell viability; format: cell-based, Vero C1008; details: chlorocebus sabaeus
[11] = Drug level in Sprague-Dawley rat at 15 mg/kg, po measured after 72 hrs post dose by LC-MS/MS analysis; format: ADME, organism-based; details: in vivo, read-out: Drug uptake; outline: as §3
[12] = Apparent Volume of distribution in Sprague-Dawley rat at 5 mg/kg, iv measured after 0.08 to 72 hrs post dose by LC-MS/MS analysis; format: ADME, organism-based; details: in vivo, read-out: Vz; outline: as §3
[13] = Cmax in Sprague-Dawley rat at 15 mg/kg, po measured after 0.08 to 72 hrs post dose by LC-MS/MS analysis; format: ADME, organism-based; set-up: dose 15 mg/kg, route oral; details: in vivo; outline: as §3
Hepatitis C virus [14] = assay: Antiviral activity against HCV genotype 2a pseudoparticle infected in human Huh7.5 cells assessed as reduction in viral replication; format: functional, organism-based; details: Hepacivirus hominis; subtype 2a
Outline: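 Genotype 1b or 2a HCV pseudoparticles made by co-transfecting HEK 293T cells with envelope and luciferase-reporter HIV plasmids; input standardized by luciferase. Huh7.5 cells co-incubated with compound and HCVpp for 4 h at 37°C, washed, then luciferase read at 72 h.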

Zika virus = assay: Antiviral activity against Zika virus infected in Vero E6 cells assessed as reduction in virus-induced cytopathic effect incubated for 96 hrs by CCK8 assay; format: functional, organism-based; details: Vero C1008, 96 h
[15] = Half life in Sprague-Dawley rat at 5 mg/kg, iv measured after 0.08 to 72 hrs post dose by LC-MS/MS analysis; format: ADME, organism-based; details: in vivo; outline: as §3
Influenza A virus = assay: Antiviral activity against influenza A virus H3N2/95-359 infected in MDCK cells assessed as reduction in virus-induced cytopathic effect incubated for 48 hrs by Reed-Muench method; format: functional, organism-based; details: H3N2/95-359, MDCK
[16] = Half life in Sprague-Dawley rat at 15 mg/kg, po measured after 0.08 to 72 hrs post dose by LC-MS/MS analysis; format: ADME, organism-based; details: in vivo; outline: as §3
[17] = Cytotoxicity in MDCK cells assessed as reduction in cell viability; format: cell-based, Canis lupus familiaris; details: dog
Hepatitis C virus [18] = assay: Antiviral activity against HCV GS4.3 infected in human Huh7.5 cells assessed as reduction in viral replication at 0.3125 to 5 uM simultaneously treated with viral infection for 4 hrs and measured after 72 hrs by In-Cell Western assay; format: functional, organism-based; details: Hepacivirus hominis; outline: as §2
Hepatitis C virus [19] = assay: Synergistic antiviral activity against HCV infected in human Huh7.5 cells assessed as reduction in HCV core protein level by measuring (q) value at 0.1 uM in presence of 0.025 uM simeprevir incubated for 72 hrs by Western blot assay based Webb method relative to control; format: functional, Hepacivirus hominis
Outline: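 Huh7.5 cells in 6-well plates were infected with HCV in the presence of 0.1 μM test compound combined with simeprevir 0.025 μM, sofosbuvir 0.1 μM or daclatasvir 0.016 nM. Western blot at 72 h gave HCV core protein relative to actin, normalized to control. q calculated by Webb's method (q<1 antagonism, =1 addition, >1 synergy); over 3 independent experiments.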

[20] = Cmax in beagle dog at 5 mg/kg, iv measured after 0.08 to 72 hrs post dose by LC-MS/MS analysis; format: ADME, organism-based, Canis lupus familiaris; set-up: dose 5 mg/kg, route intravenous; details: in vivo; outline: as §3
[21] = Toxicity in Kunming mouse assessed as effect on ALT level at 250 to 1000 mg/kg dosed via single oral gavage and measured on day 7 post treatment; format: organism-based; details: in vivo; outline: as §1
Hepatitis C virus [22] = assay: Antiviral activity against HCV expressing NS3 D168V mutant by qRT-PCR analysis based by Reed-Muench method; format: functional, organism-based, Hepacivirus hominis
Outline: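 Huh7.5 cells seeded at 3×10^4/cm², infected 24 h later with wild-type or mutant HCV stock while compound or solvent was added at the same time. Intracellular HCV RNA measured by qRT-PCR at 72 h, normalised to GAPDH, 2^-ΔCT method. EC50 by Reed & Muench from eight-step 1:5 serial dilutions, triplicate wells.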

## CN(C)CCN(C)c1ccc(C#N)c(CN2CCN(c3ccc(Cl)cc3)CC2)c1
[1]
  Activity: Non-Toxic
Hepatitis C virus [2]
  Activity: Active
Hepatitis C virus [3]
  EC50: 0.083 to 0.125 µM
Hepatitis C virus [4]
  EC50: 0.006 µM
[5]
  AUC(0-t) at 72 h: 1070 ng·h/mL
[6]
  Activity: Non-Toxic
[7]
  concentration at 72 h: 0.69 ng/mL
[8]
  CC50 at 96 h: 12.8 to 14.8 µM
[9]
  concentration at 72 h: 9.2 ng/mL
[10]
  CC50: 18.4 µM
[11]
  concentration at 72 h: 13.7 ng/mL
[12]
  Vd: 20.1 L/kg
[13]
  Cmax: 501 ng/mL
Hepatitis C virus [14]
  Activity: Dose-dependent effect
Zika virus
  EC50: 5.15 µM
[15]
  half-life: 14.3 h
Influenza A virus
  EC50: > 2.47 µM
[16]
  half-life: 12.8 h
[17]
  CC50: 4.28 µM
Hepatitis C virus [18]
  Activity: Dose-dependent effect
Hepatitis C virus [19]
  Ratio: 1.05
[20]
  Cmax: 532 ng/mL
[21]
  Activity: Non-Toxic
Hepatitis C virus [22]
  EC50: 0.03 µM
